Activity calls are given as the source filed them. The calls are words filed in the database; no cut-off is given here.
Key:
[1] = test system: LoVo; assay: Antiproliferative activity against human LoVo cells at 25 uM after 48 hrs by MTT assay; type: functional, cell-based
In short: (§1)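 Single-point screen at 25 µM in HCT116, SW620 and LOVO cells. Cells seeded at 10^4 cells/ml in DMEM + 10% FBS and left to adhere overnight at 37 °C, 5% CO2. MTT read 48 h after dosing with 0.1% DMSO as the negative control. Inhibition % = (1 − OD treated/OD control) × 100; mean ± SD of three measurements.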

[2] = molecular target: Histone deacetylase; assay: Inhibition of HDAC in human HeLa cell nuclear extract using Boc-Lys (Ac)-AMC as substrate after 60 mins by fluorometric analysis; type: cell-based
[3] = test system: HCT-116; assay: Antiproliferative activity against human HCT116 cells at 25 uM after 48 hrs by MTT assay; type: functional, cell-based; in short: as §1
[4] = test system: SW-620; assay: Antiproliferative activity against human SW620 cells at 25 uM after 48 hrs by MTT assay; type: functional, cell-based; in short: as §1
[5] = test system: LoVo; assay: Antiproliferative activity against human LoVo cells assessed as cell viability after 48 hrs by MTT assay; type: functional, cell-based
[6] = Antiproliferative activity against human HCT116 cells assessed as cell viability after 48 hrs by MTT assay; type: functional, cell-based, HCT-116; conditions: Homo sapiens, HCT-116, 48 h
[7] = Antiproliferative activity against human SW620 cells assessed as cell viability after 48 hrs by MTT assay; type: functional, cell-based; conditions: SW-620, 48 h
[8] = test system: SW480; assay: Antiproliferative activity against human SW480 cells assessed as cell viability after 48 hrs by MTT assay; type: functional, cell-based; conditions: SW480, 48 h

Structure (SMILES) | IC50 [2] | IC50 [5] | IC50 [8] | Activity [1] | Activity [3] | Activity [4] | IC50 [6] | IC50 [7]
COc1ccc(-c2nc(C(=O)NCCCCCC(=O)NO)cc3c2[nH]c2ccccc23)cc1 | 1.17 µM | 7.9 µM | 9.83 µM | Active | Active | Active | 7.16 µM | 8.06 µM
Cc1nc(C(=O)NCCCC(=O)NO)cc2c1[nH]c1ccccc12 | 1.21 µM |  |  | inactive | inactive | inactive |  | 
COc1ccc(-c2nc(NC(=O)NCCC(=O)NO)cc3c4ccccc4n(C)c23)cc1 | 1.33 µM | 5.66 µM | 4.4 µM |  |  |  | 4.27 µM | 5.02 µM
Cc1nc(C(=O)NCCCCC(=O)NO)cc2c1[nH]c1ccccc12 | 1.26 µM |  |  | inactive | inactive | inactive |  | 
COc1ccc(-c2nc(NC(=O)NCC(=O)NO)cc3c4ccccc4n(C)c23)cc1 | 3.16 µM | > 12.5 µM | 9.81 µM |  |  |  | 9.3 µM | 8.36 µM
COc1ccc(-c2nc(C(=O)NCCCCC(=O)NO)cc3c2[nH]c2ccccc23)cc1 | 0.81 µM | 5.28 µM | 4.43 µM | Active | Active | Active | 3.35 µM | 2.53 µM
COc1ccc(-c2nc(NC(=O)NCC(=O)NO)cc3c2[nH]c2ccccc23)cc1 | 2.24 µM | 9.36 µM | 10.1 µM |  |  |  | 8.52 µM | 7.12 µM
Cc1nc(C(=O)NCCC(=O)NO)cc2c1[nH]c1ccccc12 | 2.45 µM |  |  | inactive | inactive | inactive |  | 
COc1ccc(-c2nc(NC(=O)NCCCCCC(=O)NO)cc3c2[nH]c2ccccc23)cc1 | 0.82 µM | 7.34 µM | 5.09 µM |  |  |  | 4.84 µM | 6.25 µM
COc1ccc(-c2nc(C(=O)NCCC(=O)NO)cc3c2[nH]c2ccccc23)cc1 | 1.31 µM | 9.01 µM | 11.2 µM | Active | Active | Active | 8.64 µM | 6.73 µM
COc1ccc(-c2nc(NC(=O)NCCCCCC(=O)NO)cc3c4ccccc4n(C)c23)cc1 | 1.05 µM | > 12.5 µM | > 12.5 µM |  |  |  | 8.76 µM | 9.53 µM
Cc1nc(C(=O)NCC(=O)NO)cc2c1[nH]c1ccccc12 | 5.37 µM |  |  | inactive | inactive | inactive |  | 
COc1ccc(-c2nc(NC(=O)NCCCCC(=O)NO)cc3c4ccccc4n(C)c23)cc1 | 0.86 µM | 6.24 µM | 5.8 µM |  |  |  | 3.87 µM | 5.09 µM
COc1ccc(-c2nc(C(=O)NCC(=O)NO)cc3c2[nH]c2ccccc23)cc1 | 3.02 µM | > 12.5 µM | 10.5 µM | Active | Active | Active | > 12.5 µM | 6.92 µM

Further lines, with some results ahead:

IC50 [2] | IC50 [5] | IC50 [8] | Structure (SMILES) | Activity [1] | Activity [3] | Activity [4] | IC50 [6] | IC50 [7]
1.81 µM |  |  | O=C(CCCCCNC(=O)c1cc2c(cn1)[nH]c1ccccc12)NO | inactive | inactive | inactive |  | 
1.43 µM |  |  | Cc1nc(C(=O)NCCCCCC(=O)NO)cc2c1[nH]c1ccccc12 | inactive | inactive | inactive |  | 
1.43 µM |  |  | O=C(CCCCNC(=O)c1cc2c(cn1)[nH]c1ccccc12)NO | inactive | inactive | inactive |  | 
3.23 µM |  |  | O=C(CCNC(=O)c1cc2c(cn1)[nH]c1ccccc12)NO | inactive | inactive | inactive |  | 
6.17 µM |  |  | O=C(CNC(=O)c1cc2c(cn1)[nH]c1ccccc12)NO | inactive | inactive | inactive |  | 
1.56 µM |  |  | O=C(CCCNC(=O)c1cc2c(cn1)[nH]c1ccccc12)NO | inactive | inactive | inactive |  | 
